The target of experiment [1] is T1, Delta-type opioid receptor (Homo sapiens, UniProt P41143). In words: Displacement of [3H]DPDPE from human delta opioid receptor expressed in HN9.10 cells. It is filed as cell-based. In outline:
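HN9.10 cell membranes (50 μg) expressing hDOR, 10 test concentrations with 1.0 nM [3H]DPDPE in 50 mM Tris pH 7.4 with peptidase inhibitors and BSA, 3 h at 25 °C, duplicates; filtration, scintillation counting. Nonspecific with 10 μM naloxone. Ki by Cheng–Prusoff.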
Background: In a radioligand displacement assay an active substance lowers the binding of a labelled ligand.

The target in experiment [2] is T2, Mu-type opioid receptor (Rattus norvegicus, UniProt P33535). In words: Displacement of [3H]DAMGO from rat mu opioid receptor expressed in HN9.10 cells. It is filed as cell-based. In outline: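 HN9.10 cell membranes (50 μg) expressing rMOR, 10 test concentrations with 1.0 nM [3H]DAMGO in 50 mM Tris pH 7.4 with peptidase inhibitors and BSA, 3 h at 25 °C, duplicates; filtration, scintillation counting. Nonspecific with 10 μM naloxone. Ki by Cheng–Prusoff.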

Experiment [3] deals with T1, Delta-type opioid receptor. As to the kind of experiment: Activity against [35S]GTP-gamma-S binding to human delta opioid receptor expressed in HN9.10 cells. It counts as functional, cell-based. The procedure, abridged:
(§1)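 Membranes (10 μg) from HN9.10 cells stably expressing hDOR or rMOR; various drug concentrations in duplicate or triplicate, 90 min at 30 °C in HEPES pH 7.4 with GDP, MgCl2, NaCl, 0.1 nM [35S]GTPγS; filtration, scintillation counting.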
Background: GTPγS resists hydrolysis and so accumulates on activated G proteins.

Experiment [4] deals with Mu-type opioid receptor (Rattus norvegicus) (UniProt P33535). In words: (§2) Activity against [35S]GTP-gamma-S binding to rat mu opioid receptor expressed in HN9.10 cells. It counts as functional, cell-based. The procedure, abridged: as §1
Experiment [5] has as its target T2, Mu-type opioid receptor. Described as §2. It counts as functional, cell-based. The procedure, abridged:
as §1

For experiment [6], the target named is Delta-type opioid receptor (Mus musculus, UniProt P32300). As to the kind of experiment: Agonist activity at delta opioid receptor assessed as inhibition of electrically stimulated ICR mouse vas deferens contraction. It is filed as functional, tissue-based. In outline: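 Vas deferens from male ICR mice, in 20 mL baths at 0.5 g tension, Mg-free oxygenated Krebs, 37 °C; electrical stimulation 0.1 Hz, 2.0 ms pulses, supramaximal voltage. Cumulative addition to maximal inhibition; integrity checked with 10 nM DPDPE. IC50 by Hill-equation nonlinear least-squares fit, at least four tissues.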

Experiment [7] concerns the target T3, Cholecystokinin receptor type A (Homo sapiens, UniProt P32238).
T3 sequence (P32238 whole entry): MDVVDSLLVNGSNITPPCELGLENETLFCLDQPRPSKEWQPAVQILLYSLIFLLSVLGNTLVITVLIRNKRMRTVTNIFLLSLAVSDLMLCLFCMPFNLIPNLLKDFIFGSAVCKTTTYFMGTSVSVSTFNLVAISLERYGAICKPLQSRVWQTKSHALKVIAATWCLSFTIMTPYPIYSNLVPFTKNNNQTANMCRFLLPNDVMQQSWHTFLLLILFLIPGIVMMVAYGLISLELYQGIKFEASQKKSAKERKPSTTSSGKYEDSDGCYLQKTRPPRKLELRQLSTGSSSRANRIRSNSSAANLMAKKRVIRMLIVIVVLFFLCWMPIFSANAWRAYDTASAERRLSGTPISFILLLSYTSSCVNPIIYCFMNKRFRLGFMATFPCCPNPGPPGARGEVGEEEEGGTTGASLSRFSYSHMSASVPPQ
As to the kind of experiment: Displacement of [125I]CCK-8(SO3) from human CCK1 receptor expressed in HEK293 cells. It counts as cell-based.

Experiment [8] concerns the target T4, Gastrin/cholecystokinin type B receptor (Homo sapiens, UniProt P32239).
T4 sequence (P32239 whole entry): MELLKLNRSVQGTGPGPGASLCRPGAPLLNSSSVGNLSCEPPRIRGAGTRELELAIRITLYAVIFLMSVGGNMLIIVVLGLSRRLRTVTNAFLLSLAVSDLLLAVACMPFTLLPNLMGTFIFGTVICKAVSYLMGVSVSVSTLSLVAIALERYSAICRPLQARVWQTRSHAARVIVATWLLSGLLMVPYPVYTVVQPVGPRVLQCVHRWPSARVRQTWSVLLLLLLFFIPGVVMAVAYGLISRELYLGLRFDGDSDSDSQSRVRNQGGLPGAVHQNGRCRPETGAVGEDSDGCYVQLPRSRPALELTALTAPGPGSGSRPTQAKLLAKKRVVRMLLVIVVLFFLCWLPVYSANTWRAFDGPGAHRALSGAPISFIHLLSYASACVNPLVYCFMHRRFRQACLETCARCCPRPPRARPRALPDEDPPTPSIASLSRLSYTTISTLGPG
In words: Displacement of [125I]CCK-8(SO3) from human CCK2 receptor expressed in HEK293 cells. It counts as cell-based.

The target of experiment [9] is T4, Gastrin/cholecystokinin type B receptor. As to the kind of experiment: Antagonist activity at CCK2 receptor expressed in HEK293 cells assessed as accumulation of [3H]inositol phosphates by PI assay. It is filed as functional, cell-based.
The target in experiment [10] is Mu-type opioid receptor (Cavia porcellus) (UniProt P97266). As to the kind of experiment: Agonist activity at mu opioid receptor assessed as inhibition of electrically stimulated Hartley guinea pig ileum contraction at 1 uM. It counts as functional, tissue-based. The procedure, abridged: (§3)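 Longitudinal muscle–myenteric plexus strips from male Hartley guinea pig ileum, 1 g tension, oxygenated Krebs at 37 °C; 0.1 Hz, 0.4 ms supramaximal stimulation. […] Integrity checked with 10 nM PL-017. Hill-equation fit, at least four tissues.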

Experiment [11] deals with Mu-type opioid receptor (Cavia porcellus, UniProt P97266). As to the kind of experiment: Agonist activity at mu opioid receptor assessed as inhibition of electrically stimulated Hartley guinea pig ileum contraction. It counts as functional, tissue-based. In outline:
as §3

For experiment [12], the target named is T5, Gastrin/cholecystokinin type B receptor (Homo sapiens) (UniProt P32239).
T5 sequence (whole entry): T4 sequence (P32239 whole entry)
To be noted: HEK293.

Experiment [13] deals with T3, Cholecystokinin receptor type A. As to the kind of experiment: Antagonist activity at CCK1 receptor expressed in HEK 293 cells assessed as accumulation of [3H]inositol phosphates by PI assay. It is filed as functional, cell-based, HEK293.
The target in experiment [14] is T6, Cholecystokinin receptor type A (Homo sapiens) (UniProt P32238).
T6 sequence (whole entry): T3 sequence (P32238 whole entry)
To be noted: HEK293.

Experiment [15] concerns the target Delta-type opioid receptor (Mus musculus) (UniProt P32300). In words: Agonist activity at delta opioid receptor assessed as inhibition of electrically stimulated ICR mouse vas deferens contraction at 1 uM. It counts as functional, tissue-based.

The structures appear in SMILES notation. Active and inactive are the calls of the source. The calls are words filed in the database; no cut-off is given here. Where a SMILES comes first, the peptide text is derived from it. [ ]: non-standard residue; d: D form. NMeNle = CCCC[C@H](NC)C(=O)O

T1 sequence (P41143 whole entry): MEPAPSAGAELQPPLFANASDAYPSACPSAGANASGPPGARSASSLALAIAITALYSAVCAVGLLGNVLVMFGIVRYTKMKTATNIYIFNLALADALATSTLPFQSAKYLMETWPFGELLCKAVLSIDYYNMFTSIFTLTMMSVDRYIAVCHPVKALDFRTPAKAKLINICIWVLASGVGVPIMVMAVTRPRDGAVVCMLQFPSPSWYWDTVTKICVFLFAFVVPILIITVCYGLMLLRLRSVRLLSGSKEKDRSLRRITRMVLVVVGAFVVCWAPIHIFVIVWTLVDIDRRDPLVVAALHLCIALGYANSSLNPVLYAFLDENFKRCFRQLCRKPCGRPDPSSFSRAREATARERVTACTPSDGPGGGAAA
T2 sequence (P33535 whole entry): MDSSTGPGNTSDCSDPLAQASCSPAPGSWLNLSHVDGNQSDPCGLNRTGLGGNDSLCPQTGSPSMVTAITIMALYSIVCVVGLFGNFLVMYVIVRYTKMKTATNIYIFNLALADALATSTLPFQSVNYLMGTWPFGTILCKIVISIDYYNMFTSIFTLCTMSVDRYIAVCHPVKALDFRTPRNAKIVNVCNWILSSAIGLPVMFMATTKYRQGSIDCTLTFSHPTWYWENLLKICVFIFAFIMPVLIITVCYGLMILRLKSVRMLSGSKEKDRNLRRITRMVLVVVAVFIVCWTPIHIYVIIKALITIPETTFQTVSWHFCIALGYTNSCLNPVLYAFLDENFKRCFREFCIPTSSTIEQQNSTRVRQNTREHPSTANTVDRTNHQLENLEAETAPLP
Chain of Mu-type opioid receptor (Rattus norvegicus) (P33535 whole entry): as above
Chain of Delta-type opioid receptor (Mus musculus, UniProt P32300) (P32300 whole entry): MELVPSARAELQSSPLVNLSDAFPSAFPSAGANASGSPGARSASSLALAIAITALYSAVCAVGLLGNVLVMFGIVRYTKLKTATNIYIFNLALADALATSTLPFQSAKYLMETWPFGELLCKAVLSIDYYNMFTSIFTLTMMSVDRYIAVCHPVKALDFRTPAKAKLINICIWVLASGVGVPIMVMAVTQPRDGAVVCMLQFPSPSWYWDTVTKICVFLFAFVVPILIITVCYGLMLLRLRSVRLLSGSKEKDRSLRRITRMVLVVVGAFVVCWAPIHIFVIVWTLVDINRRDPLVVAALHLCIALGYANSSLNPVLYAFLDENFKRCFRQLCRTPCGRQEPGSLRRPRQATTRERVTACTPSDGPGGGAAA
Chain of Mu-type opioid receptor (Cavia porcellus, UniProt P97266) (P97266 whole entry): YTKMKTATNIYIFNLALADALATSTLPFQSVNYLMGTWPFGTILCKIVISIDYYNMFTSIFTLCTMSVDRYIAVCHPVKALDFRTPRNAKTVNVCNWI
Chain of Mu-type opioid receptor (Cavia porcellus) (P97266 whole entry): as above
Chain of Delta-type opioid receptor (Mus musculus) (P32300 whole entry): as the sequence (P32300 whole entry) above

For `CCCC[C@@H](C(=O)N[C@@H](CC(=O)O)C(=O)N[C@@H](Cc1ccccc1)C(N)=O)N(C)C(=O)[C@H](Cc1c[nH]c2ccccc12)NC(=O)CNC(=O)[C@H]1CCCN1C(=O)[C@@H](N)Cc1ccc(O)cc1`, the 50% inhibitory concentration (IC50) was 0.2 µM in [1]; 6.03 µM on Mu-type opioid receptor [2]; 0.89 µM in experiment [6]; 10.5 µM in [7]; 0.00269 µM in [8]. The Ki is 0.085 µM in experiment [1], 2.6 µM at Mu-type opioid receptor [2], over 10 µM in experiment [7] and 0.0027 µM in [8]. The EC50 in experiment [3] stood at 0.89 µM; at Mu-type opioid receptor [5], 0.9 µM; in experiment [9], 0.036 µM. For the same compound, the Emax worked out at 110% in experiment [3] and 210% in experiment [4]. Besides, the inhibition in [10] came out at 13%.

`CCCC[C@H](NC(=O)[C@@H](Cc1c[nH]c2ccccc12)NC(=O)CNC(=O)[C@@H](CCCC)NC(=O)[C@@H](N)Cc1ccc(O)cc1)C(=O)N[C@@H](CC(=O)O)C(=O)N[C@@H](Cc1ccccc1)C(N)=O`: the IC50 in experiment [1] is 0.0479 µM; at Mu-type opioid receptor [2], 0.631 µM; in [6], 0.31 µM; on Mu-type opioid receptor [11], 1 µM; in experiment [8], 2.19 µM. Moreover, the results for the Ki (in experiment [1]; on Mu-type opioid receptor [2]; in [8]) were 0.02 µM, 0.27 µM and 2.2 µM, respectively. The EC50 in experiment [3] turned out to be 0.0041 µM; at Mu-type opioid receptor [5], 0.02 µM. Besides, the Emax in experiment [3] was 75%; in experiment [4], 110%. Besides, in [12], the “Log EC50” value is “inactive”.

On to `CCCC[C@H](NC(=O)[C@H](Cc1c[nH]c2ccccc12)NC(=O)CNC(=O)[C@@H](CCCC)NC(=O)[C@@H](N)Cc1ccc(O)cc1)C(=O)N[C@@H](CC(=O)O)C(=O)N[C@@H](Cc1ccccc1)C(N)=O`, for which the IC50 in experiment [1] is 0.00603 µM; on Mu-type opioid receptor [2], 0.0603 µM; in experiment [6] it was 0.023 µM; at Mu-type opioid receptor [11], 0.21 µM; in [7] it was 0.00955 µM; in experiment [8], 0.0151 µM. In addition, the inhibitory constant (Ki) in [1] was found to be 0.0026 µM; at Mu-type opioid receptor [2] it was 0.026 µM; in experiment [7], 0.0096 µM; in [8], 0.015 µM. Also, the EC50 in experiment [3] was 0.0045 µM; at Mu-type opioid receptor [5], 0.00046 µM; in experiment [13], 2.5 µM; in experiment [9], 1.9 µM. The Emax in [3] worked out at 81%; in experiment [4] it was 88%.

Take `CCCC[C@@H](C(=O)N[C@@H](CC(=O)O)C(=O)N[C@@H](Cc1ccccc1)C(N)=O)N(C)C(=O)[C@H](Cc1c[nH]c2ccccc12)NC(=O)CNC(=O)CNC(=O)[C@@H](N)Cc1ccc(O)cc1` (H-YGGW[NMeNle]DF-NH2): the IC50 is 0.2 µM in [1]; 0.55 µM on Mu-type opioid receptor [2]; 0.22 µM in experiment [6]; 4.2 µM on Mu-type opioid receptor [11]; 0.00479 µM in [8]. Moreover, the Ki came out at 0.085 µM in [1], 0.24 µM at Mu-type opioid receptor [2] and 0.0048 µM in experiment [8]. Further, the concentration for a half-maximal effect (EC50) in [3] stood at 0.076 µM; at Mu-type opioid receptor [5], 0.002 µM; in [9], 0.032 µM. The values for the Emax in experiment [3] and in experiment [4] were 68% and 100%, respectively. In [14], the “Log EC50” value is “inactive”.

`CCCC[C@@H](C(=O)N[C@@H](CC(=O)O)C(=O)N[C@@H](Cc1ccccc1)C(N)=O)N(C)C(=O)[C@H](Cc1c[nH]c2ccccc12)NC(=O)CNC(=O)[C@@H]1CCCN1C(=O)[C@@H](N)Cc1ccc(O)cc1`: the inhibition in [15] is 5%; in experiment [10] it was 1.2%. The half-inhibitory concentration (IC50) in experiment [1] was 3.39 µM; in [8], 0.000219 µM. For the same compound, the Ki worked out at 1.5 µM in experiment [1] and 0.00022 µM in [8].

Turning to `CCCC[C@@H](NC(=O)[C@@H](N)Cc1ccc(O)cc1)C(=O)NCC(=O)N[C@H](Cc1c[nH]c2ccccc12)C(=O)N(C)[C@@H](CCCC)C(=O)N[C@@H](CC(=O)O)C(=O)N[C@@H](Cc1ccccc1)C(N)=O`, the IC50 in experiment [1] was 0.724 µM; on Mu-type opioid receptor [2], 2.88 µM; in experiment [6], 0.7 µM; in experiment [7], 9.12 µM; in experiment [8], 1.1 µM. Further, the Ki was determined as 0.31 µM in experiment [1], 1.2 µM on Mu-type opioid receptor [2], 0.91 µM in experiment [7] and 1.1 µM in experiment [8]. In addition, in experiment [4], the Emax is 47%. Further, it took 0.25 µM to reach a half-maximal effect at Mu-type opioid receptor [5] (EC50). For the same compound, in [10], the inhibition was determined as 8.8%. Also, the “Log EC50” value in [14] and in [12] was “inactive” each time.

Turning to `CCCC[C@H](NC(=O)[C@H](Cc1c[nH]c2ccccc12)NC(=O)CNC(=O)[C@@H](Cc1ccccc1)NC(=O)[C@@H](N)Cc1ccc(O)cc1)C(=O)N[C@@H](CC(=O)O)C(=O)N[C@@H](Cc1ccccc1)C(N)=O`, the IC50 is 0.000427 µM in experiment [1]; 0.0794 µM on Mu-type opioid receptor [2]; 0.012 µM in experiment [6]; 0.42 µM on Mu-type opioid receptor [11]; 0.0977 µM in [7]; 0.0257 µM in experiment [8]. For the same compound, the Ki came out at 0.0002 µM in experiment [1], 0.034 µM on Mu-type opioid receptor [2], 0.098 µM in experiment [7] and 0.026 µM in experiment [8]. Moreover, the 50% effective concentration (EC50) in [3] turned out to be 0.0009 µM; on Mu-type opioid receptor [5] it was 0.0014 µM; in experiment [13], 0.3 µM; in experiment [9], 0.11 µM. Further, the figures for the maximal response (Emax) in experiment [3] and in experiment [4] were 170% and 180%, respectively.

The term IC50 denotes the concentration that gives 50% inhibition. The Ki is the equilibrium dissociation constant of an inhibitor or competing ligand from its target. Low values mean higher affinity, high ones lower affinity. As usually defined, the EC50 is the concentration giving half of the maximal effect. A word on the Emax: it is the greatest response seen or fitted, relative to the assay's reference. By inhibition is commonly meant the percentage by which the read-out fell short of the control.

These data come from ChEMBL document CHEMBL1147663, “Structure-activity relationships of bifunctional peptides based on overlapping pharmacophores at opioid and cholecystokinin receptors” (J Med Chem, 2006).
